Experimental data: ChEMBL document CHEMBL1287651, “Synthesis and in vitro antibacterial activity of fluoroquinolone derivatives containing 3-(N'-alkoxycarbamimidoyl)-4-(alkoxyimino) pyrrolidines” (2010)
≈ marks a conversion by molar mass, not a printed value.

Key:
Format in all cases: functional
Streptococcus pneumoniae [1] = test: Antibacterial activity against Streptococcus pneumoniae 08-4 after 18 to 24 hrs by twofold serial dilution method
How it was run: (§1)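 MIC determined by the standard twofold serial dilution method on agar media, screening against Gram-positive and Gram-negative strains. Levofloxacin and gemifloxacin were run alongside as reference drugs.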

[2] = system: Staphylococcus epidermidis; test: Antibacterial activity against methicillin-resistant Staphylococcus epidermidis 09-4 after 18 to 24 hrs by twofold serial dilution method
How it was run: (§2)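 Standard twofold serial agar dilution method on agar media for MIC determination. Screened against representative Gram-positive and Gram-negative strains. Levofloxacin and GMFX served as control drugs.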

Klebsiella pneumoniae [3] = test: Antibacterial activity against Klebsiella pneumoniae 09-21 after 18 to 24 hrs by twofold serial dilution method; how it was run: as §1
[4] = system: Staphylococcus epidermidis; test: Antibacterial activity against methicillin-sensitive Staphylococcus epidermidis 09-3 after 18 to 24 hrs by twofold serial dilution method; how it was run: as §2
Escherichia coli [5] = test: Antibacterial activity against Escherichia coli 08-22 after 18 to 24 hrs by twofold serial dilution method; how it was run: as §1
Escherichia coli [6] = test: Antibacterial activity against Escherichia coli ATCC 25922 after 18 to 24 hrs by twofold serial dilution method; how it was run: as §1
Enterococcus faecalis [7] = test: Antibacterial activity against Enterococcus faecalis 08-10 after 18 to 24 hrs by twofold serial dilution method; how it was run: as §1
Enterococcus faecium [8] = test: Antibacterial activity against Enterococcus faecium 08-2 after 18 to 24 hrs by twofold serial dilution method; how it was run: as §1
Staphylococcus aureus [9] = test: Antibacterial activity against Staphylococcus aureus ATCC […] after 18 to 24 hrs by twofold serial dilution method; how it was run: as §1
Pseudomonas aeruginosa [10] = test: Antibacterial activity against Pseudomonas aeruginosa 09-33 after 18 to 24 hrs by twofold serial dilution method; how it was run: as §1
Pseudomonas aeruginosa [11] = test: Antibacterial activity against Pseudomonas aeruginosa 09-35 after 18 to 24 hrs by twofold serial dilution method; how it was run: as §1
Pseudomonas aeruginosa [12] = test: Antibacterial activity against Pseudomonas aeruginosa 09-32 after 18 to 24 hrs by twofold serial dilution method; how it was run: as §1
Klebsiella pneumoniae [13] = test: Antibacterial activity against Klebsiella pneumoniae 09-23 after 18 to 24 hrs by twofold serial dilution method; how it was run: as §1
Pseudomonas aeruginosa [14] = test: Antibacterial activity against Pseudomonas aeruginosa ATCC 27853 after 18 to 24 hrs by twofold serial dilution method; how it was run: as §1
[15] = system: Staphylococcus epidermidis; test: Antibacterial activity against methicillin-resistant Staphylococcus epidermidis 09-2 after 18 to 24 hrs by twofold serial dilution method; how it was run: as §2
Staphylococcus aureus [16] = test: Antibacterial activity against methicillin-resistant Staphylococcus aureus 08-1 after 18 to 24 hrs by twofold serial dilution method; how it was run: as §2
Enterococcus faecium [17] = test: Antibacterial activity against Enterococcus faecium 08-7 after 18 to 24 hrs by twofold serial dilution method; how it was run: as §1
Streptococcus pneumoniae [18] = test: Antibacterial activity against Streptococcus pneumoniae 08-2 after 18 to 24 hrs by twofold serial dilution method; how it was run: as §1
[19] = system: Staphylococcus epidermidis; test: Antibacterial activity against methicillin-resistant Staphylococcus epidermidis 09-3 after 18 to 24 hrs by twofold serial dilution method; how it was run: as §2
Enterococcus faecalis [20] = test: Antibacterial activity against Enterococcus faecalis 08-12 after 18 to 24 hrs by twofold serial dilution method; how it was run: as §1
Escherichia coli [21] = test: Antibacterial activity against Escherichia coli 08-21 after 18 to 24 hrs by twofold serial dilution method; how it was run: as §1
[22] = system: Staphylococcus epidermidis; test: Antibacterial activity against methicillin-sensitive Staphylococcus epidermidis 09-6 after 18 to 24 hrs by twofold serial dilution method; how it was run: as §2
Klebsiella pneumoniae [23] = test: Antibacterial activity against Klebsiella pneumoniae 09-22 after 18 to 24 hrs by twofold serial dilution method; how it was run: as §1
Pseudomonas aeruginosa [24] = test: Antibacterial activity against Pseudomonas aeruginosa 09-34 after 18 to 24 hrs by twofold serial dilution method; how it was run: as §1
Staphylococcus aureus [25] = test: Antibacterial activity against methicillin-sensitive Staphylococcus aureus 08-2 after 18 to 24 hrs by twofold serial dilution method; how it was run: as §2

SMILES | MIC (Streptococcus pneumoniae [1]) | MIC [2] | MIC (Klebsiella pneumoniae [3]) | MIC [4] | MIC (Escherichia coli [5]) | MIC (Escherichia coli [6]) | MIC (Enterococcus faecalis [7]) | MIC (Enterococcus faecium [8]) | MIC (Staphylococcus aureus [9]) | MIC (Pseudomonas aeruginosa [10]) | MIC (Pseudomonas aeruginosa [11]) | MIC (Pseudomonas aeruginosa [12]) | MIC (Klebsiella pneumoniae [13]) | MIC (Pseudomonas aeruginosa [14]) | MIC [15] | MIC (Staphylococcus aureus [16]) | MIC (Enterococcus faecium [17]) | MIC (Streptococcus pneumoniae [18]) | MIC [19] | MIC (Enterococcus faecalis [20]) | further results
CO/N=C1\CN(c2nc3c(cc2F)c(=O)c(C(=O)O)cn3C2CC2)CC1CN (stereo not given) [GEMIFLOXACIN] | 0.25 µg/mL (≈ 0.642 µM) | 0.06 µg/mL (≈ 0.154 µM) | 16 µg/mL (≈ 41.1 µM) | 0.125 µg/mL (≈ 0.321 µM) | 2 µg/mL (≈ 5.14 µM) | 4 µg/mL (≈ 10.3 µM) | 16 µg/mL (≈ 41.1 µM) | 16 µg/mL (≈ 41.1 µM) | 0.125 µg/mL (≈ 0.321 µM) | 2 µg/mL (≈ 5.14 µM) | 0.5 µg/mL (≈ 1.28 µM) | 0.5 µg/mL (≈ 1.28 µM) | 8 µg/mL (≈ 20.5 µM) | 2 µg/mL (≈ 5.14 µM) | 0.125 µg/mL (≈ 0.321 µM) | 0.25 µg/mL (≈ 0.642 µM) | 2 µg/mL (≈ 5.14 µM) | 8 µg/mL (≈ 20.5 µM) | 0.06 µg/mL (≈ 0.154 µM) | 16 µg/mL (≈ 41.1 µM) | MIC (Escherichia coli [21]): 16 µg/mL (≈ 41.1 µM); MIC [22]: 0.25 µg/mL (≈ 0.642 µM); MIC (Klebsiella pneumoniae [23]): 8 µg/mL (≈ 20.5 µM); MIC (Pseudomonas aeruginosa [24]): 0.5 µg/mL (≈ 1.28 µM); MIC (Staphylococcus aureus [25]): 0.125 µg/mL (≈ 0.321 µM)
CCO/N=C1\CN(c2c(F)cc3c(=O)c(C(=O)O)cn(CCF)c3c2F)CC1/C(N)=N\OCC (stereo not given) | 8 µg/mL (≈ 16.5 µM) | 4 µg/mL (≈ 8.27 µM) | > 128 µg/mL | 4 µg/mL (≈ 8.27 µM) | > 128 µg/mL | 128 µg/mL (≈ 265 µM) | > 128 µg/mL | > 128 µg/mL | 2 µg/mL (≈ 4.14 µM) | > 128 µg/mL | > 128 µg/mL | > 128 µg/mL | > 128 µg/mL | 128 µg/mL (≈ 265 µM) | 4 µg/mL (≈ 8.27 µM) | 4 µg/mL (≈ 8.27 µM) | > 128 µg/mL | 8 µg/mL (≈ 16.5 µM) | 4 µg/mL (≈ 8.27 µM) | > 128 µg/mL | MIC (Escherichia coli [21]): > 128 µg/mL; MIC [22]: 8 µg/mL (≈ 16.5 µM); MIC (Klebsiella pneumoniae [23]): > 128 µg/mL; MIC (Pseudomonas aeruginosa [24]): > 128 µg/mL; MIC (Staphylococcus aureus [25]): > 128 µg/mL
CCO/N=C(/N)C1CN(c2c(F)cc3c(=O)c(C(=O)O)cn(C4CC4)c3c2F)C/C1=N\OC (stereo not given) | 1 µg/mL (≈ 2.16 µM) | 0.06 µg/mL (≈ 0.129 µM) | > 128 µg/mL | 0.06 µg/mL (≈ 0.129 µM) | > 128 µg/mL | > 128 µg/mL | > 128 µg/mL | > 128 µg/mL | 0.06 µg/mL (≈ 0.129 µM) | > 128 µg/mL | > 128 µg/mL | > 128 µg/mL | > 128 µg/mL | > 128 µg/mL | 0.06 µg/mL (≈ 0.129 µM) | 0.06 µg/mL (≈ 0.129 µM) | > 128 µg/mL | 32 µg/mL (≈ 69 µM) | 0.06 µg/mL (≈ 0.129 µM) | > 128 µg/mL | MIC (Escherichia coli [21]): > 128 µg/mL; MIC [22]: 0.06 µg/mL (≈ 0.129 µM); MIC (Klebsiella pneumoniae [23]): 2 µg/mL (≈ 4.32 µM); MIC (Pseudomonas aeruginosa [24]): > 128 µg/mL; MIC (Staphylococcus aureus [25]): 0.06 µg/mL (≈ 0.129 µM)
CO/N=C1\CN(c2c(F)cc3c(=O)c(C(=O)O)cn4c3c2OC[C@@H]4C)CC1/C(N)=N\O (stereo not given in full) | 16 µg/mL (≈ 36.9 µM) | 0.25 µg/mL (≈ 0.577 µM) | > 128 µg/mL | 0.25 µg/mL (≈ 0.577 µM) | > 128 µg/mL | 128 µg/mL (≈ 295 µM) | > 128 µg/mL | > 128 µg/mL | 0.125 µg/mL (≈ 0.288 µM) | > 128 µg/mL | 128 µg/mL (≈ 295 µM) | 64 µg/mL (≈ 148 µM) | > 128 µg/mL | 32 µg/mL (≈ 73.8 µM) | 0.25 µg/mL (≈ 0.577 µM) | 0.25 µg/mL (≈ 0.577 µM) | > 128 µg/mL | 0.25 µg/mL (≈ 0.577 µM) | 0.25 µg/mL (≈ 0.577 µM) | > 128 µg/mL | MIC (Escherichia coli [21]): > 128 µg/mL; MIC [22]: 0.25 µg/mL (≈ 0.577 µM); MIC (Klebsiella pneumoniae [23]): 16 µg/mL (≈ 36.9 µM); MIC (Pseudomonas aeruginosa [24]): > 128 µg/mL; MIC (Staphylococcus aureus [25]): 4 µg/mL (≈ 9.23 µM)
CCO/N=C1\CN(c2c(F)cc3c(=O)c(C(=O)O)cn(C4CC4)c3c2OC(F)F)CC1/C(N)=N\OCC (stereo not given) | > 128 µg/mL | > 128 µg/mL | > 128 µg/mL | > 128 µg/mL | > 128 µg/mL | 128 µg/mL (≈ 244 µM) | > 128 µg/mL | > 128 µg/mL | 1 µg/mL (≈ 1.9 µM) | > 128 µg/mL | > 128 µg/mL | > 128 µg/mL | > 128 µg/mL | 128 µg/mL (≈ 244 µM) | 64 µg/mL (≈ 122 µM) | 2 µg/mL (≈ 3.81 µM) | > 128 µg/mL | > 128 µg/mL | 64 µg/mL (≈ 122 µM) | 64 µg/mL (≈ 122 µM) | MIC (Escherichia coli [21]): > 128 µg/mL; MIC [22]: > 128 µg/mL; MIC (Klebsiella pneumoniae [23]): 64 µg/mL (≈ 122 µM); MIC (Pseudomonas aeruginosa [24]): > 128 µg/mL; MIC (Staphylococcus aureus [25]): 64 µg/mL (≈ 122 µM)
